Tests used:
Settings in all cases: stereoisomer not certain
UniProt Q8VG27 = biological target: T1, UniProt Q8VG27
T1 sequence (whole entry): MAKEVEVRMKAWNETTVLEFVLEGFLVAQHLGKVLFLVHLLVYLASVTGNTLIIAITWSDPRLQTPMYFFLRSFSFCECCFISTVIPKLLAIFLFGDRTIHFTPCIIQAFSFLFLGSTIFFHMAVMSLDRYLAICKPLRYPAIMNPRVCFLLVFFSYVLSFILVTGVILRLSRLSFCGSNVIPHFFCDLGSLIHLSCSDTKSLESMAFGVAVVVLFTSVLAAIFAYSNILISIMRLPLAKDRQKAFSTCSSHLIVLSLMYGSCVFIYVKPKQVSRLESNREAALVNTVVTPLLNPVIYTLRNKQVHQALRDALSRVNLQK
Outline: (§1)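 Each entry records the cell line, G-protein, co-transfected protein and tags used. Methods varied with the source, often transient luciferase assays in mammalian cell lines. A receptor–molecule pair is called responsive (active) if the original authors judged its signal statistically different from baseline and non-responsive (inactive) otherwise.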

UniProt Q8VG49 = biological target: T2, UniProt Q8VG49
T2 sequence (whole entry): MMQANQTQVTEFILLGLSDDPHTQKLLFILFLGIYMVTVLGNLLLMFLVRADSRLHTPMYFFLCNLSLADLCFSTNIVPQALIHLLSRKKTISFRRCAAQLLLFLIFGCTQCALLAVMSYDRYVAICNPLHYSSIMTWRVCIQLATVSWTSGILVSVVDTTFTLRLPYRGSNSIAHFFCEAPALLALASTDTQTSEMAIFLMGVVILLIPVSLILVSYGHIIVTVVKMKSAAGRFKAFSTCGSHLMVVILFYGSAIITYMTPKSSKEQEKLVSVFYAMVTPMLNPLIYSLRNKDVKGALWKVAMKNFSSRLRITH
Outline: as §1

UniProt Q8VG53 = biological target: T3, UniProt Q8VG53
T3 sequence (whole entry): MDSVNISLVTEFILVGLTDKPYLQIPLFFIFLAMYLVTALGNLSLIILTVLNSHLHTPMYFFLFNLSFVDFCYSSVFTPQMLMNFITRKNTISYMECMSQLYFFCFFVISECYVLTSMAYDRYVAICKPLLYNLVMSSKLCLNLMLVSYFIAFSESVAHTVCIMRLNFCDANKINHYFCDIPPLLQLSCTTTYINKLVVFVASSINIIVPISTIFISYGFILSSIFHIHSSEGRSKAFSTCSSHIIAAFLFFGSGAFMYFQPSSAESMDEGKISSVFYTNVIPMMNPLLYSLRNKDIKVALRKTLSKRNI
Outline: as §1

UniProt Q8VG64 = biological target: T4, UniProt Q8VG64
T4 sequence (whole entry): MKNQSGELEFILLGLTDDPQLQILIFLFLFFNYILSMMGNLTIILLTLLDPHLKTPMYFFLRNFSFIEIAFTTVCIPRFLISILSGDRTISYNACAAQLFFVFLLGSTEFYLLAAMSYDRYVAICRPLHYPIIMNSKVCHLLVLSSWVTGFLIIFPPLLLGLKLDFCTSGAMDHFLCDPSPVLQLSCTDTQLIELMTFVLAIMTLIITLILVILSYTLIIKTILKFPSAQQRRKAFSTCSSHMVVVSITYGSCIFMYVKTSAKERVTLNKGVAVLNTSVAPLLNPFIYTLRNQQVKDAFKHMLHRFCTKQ
Outline: as §1

UniProt Q8VG77 = biological target: T5, UniProt Q8VG77
T5 sequence (whole entry): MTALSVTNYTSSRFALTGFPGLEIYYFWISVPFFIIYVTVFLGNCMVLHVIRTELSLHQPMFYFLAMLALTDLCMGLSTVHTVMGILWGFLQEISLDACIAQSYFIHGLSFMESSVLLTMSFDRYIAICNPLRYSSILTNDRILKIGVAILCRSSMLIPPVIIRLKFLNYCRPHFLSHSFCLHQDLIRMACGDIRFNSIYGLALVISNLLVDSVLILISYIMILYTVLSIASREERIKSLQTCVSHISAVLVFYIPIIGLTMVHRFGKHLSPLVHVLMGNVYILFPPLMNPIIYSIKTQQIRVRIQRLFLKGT
Outline: as §1

UniProt Q8VG96 = biological target: T6, UniProt Q8VG96
T6 sequence (whole entry): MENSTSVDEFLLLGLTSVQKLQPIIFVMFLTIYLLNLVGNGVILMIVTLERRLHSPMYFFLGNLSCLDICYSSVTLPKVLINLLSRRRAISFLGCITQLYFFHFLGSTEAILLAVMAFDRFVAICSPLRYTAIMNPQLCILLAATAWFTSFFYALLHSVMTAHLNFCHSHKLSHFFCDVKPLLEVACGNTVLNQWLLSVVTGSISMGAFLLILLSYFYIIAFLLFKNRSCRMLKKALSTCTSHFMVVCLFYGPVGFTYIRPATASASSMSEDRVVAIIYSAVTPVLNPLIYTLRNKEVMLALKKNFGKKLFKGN
Outline: as §1

UniProt Q8VGB9 = biological target: T7, UniProt Q8VGB9
T7 sequence (whole entry): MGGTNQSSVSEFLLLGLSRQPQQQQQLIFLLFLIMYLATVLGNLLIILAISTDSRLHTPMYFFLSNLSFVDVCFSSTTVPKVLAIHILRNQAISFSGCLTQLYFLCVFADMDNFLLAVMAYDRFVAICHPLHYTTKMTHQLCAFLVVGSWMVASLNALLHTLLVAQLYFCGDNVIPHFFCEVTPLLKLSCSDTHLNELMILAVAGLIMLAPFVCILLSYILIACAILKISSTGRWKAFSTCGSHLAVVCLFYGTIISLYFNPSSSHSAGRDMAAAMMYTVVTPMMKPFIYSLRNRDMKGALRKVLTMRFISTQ
Outline: as §1

UniProt Q8VG28 = biological target: UniProt Q8VG28
UniProt Q8VG28, sequence (Q8VG28 as listed by the source): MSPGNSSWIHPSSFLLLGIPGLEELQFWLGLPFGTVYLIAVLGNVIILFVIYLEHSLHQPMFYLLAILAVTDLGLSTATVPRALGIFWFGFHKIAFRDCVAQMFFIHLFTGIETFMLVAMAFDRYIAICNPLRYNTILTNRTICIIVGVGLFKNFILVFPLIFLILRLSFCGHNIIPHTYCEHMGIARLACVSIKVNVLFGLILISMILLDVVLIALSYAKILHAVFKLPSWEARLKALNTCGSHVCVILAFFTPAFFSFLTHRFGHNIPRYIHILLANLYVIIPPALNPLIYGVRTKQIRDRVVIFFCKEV
Outline: as §1

Structure (SMILES)	odorant receptor agonist call (UniProt Q8VG27)	odorant receptor agonist call (UniProt Q8VG49)	odorant receptor agonist call (UniProt Q8VG53)	odorant receptor agonist call (UniProt Q8VG64)	odorant receptor agonist call (UniProt Q8VG77)	odorant receptor agonist call (UniProt Q8VG96)	odorant receptor agonist call (UniProt Q8VGB9)	odorant receptor agonist call (UniProt Q8VG28)
COc1cc(C(=O)O)ccc1O	active	inactive	inactive	inactive	inactive	inactive	inactive	–
CCC(=O)C(=O)CC	inactive	inactive	inactive	inactive	inactive	inactive	active	–
O=C([O-])CCCCCCC(=O)[O-].[H+].[H+]	inactive	–	inactive	inactive	–	–	inactive	inactive
CCCCCCCCCCO	inactive	inactive	inactive	inactive	inactive	inactive	inactive	–
CC(=O)OCC=C(C)C	inactive	inactive	inactive	inactive	inactive	inactive	inactive	–
CCCCCCCCCC(=O)[O-].[H+]	active	active	inactive	inactive	inactive	inactive	inactive	active
CCCCCC(=O)CC	inactive	inactive	inactive	inactive	inactive	inactive	inactive	–
CCCCCCCO	inactive	inactive	inactive	inactive	inactive	inactive	inactive	inactive
CCCCCCCCC(=O)O	inactive	active	inactive	inactive	inactive	inactive	inactive	–
CCCCC(=O)O	inactive	inactive	inactive	inactive	inactive	inactive	inactive	inactive
CCC(=O)O	inactive	inactive	inactive	inactive	inactive	inactive	inactive	–
C=C(C)C1CCC(C)C(=O)C1 (stereo not drawn)	inactive	inactive	inactive	inactive	inactive	inactive	inactive	–
O=C([O-])CCCCCCCC(=O)[O-].[H+].[H+]	inactive	–	inactive	inactive	–	–	inactive	inactive
CC(C)=CCCC(C)=CCO	inactive	inactive	inactive	inactive	inactive	inactive	inactive	–
O=C(O)CCCCCBr	inactive	–	inactive	inactive	–	–	inactive	inactive
c1ccccc1	inactive	inactive	inactive	inactive	inactive	inactive	inactive	–
C=CCOC(=O)CCCCCC	inactive	inactive	inactive	inactive	inactive	inactive	inactive	–
O=C(c1ccccc1)c1ccccc1	inactive	inactive	inactive	inactive	inactive	inactive	inactive	–
CCCC(=O)C(C)=O	inactive	inactive	inactive	inactive	inactive	inactive	inactive	–

Structure (SMILES)	odorant receptor agonist call (UniProt Q8VG27)	odorant receptor agonist call (UniProt Q8VG49)	odorant receptor agonist call (UniProt Q8VG53)	odorant receptor agonist call (UniProt Q8VG64)	odorant receptor agonist call (UniProt Q8VG77)	odorant receptor agonist call (UniProt Q8VG96)	odorant receptor agonist call (UniProt Q8VGB9)	odorant receptor agonist call (UniProt Q8VG28)
CCCCOC=O	inactive	inactive	inactive	inactive	inactive	inactive	inactive	–
CC12CCC(CC1=O)C2(C)C (stereo not drawn)	inactive	inactive	inactive	inactive	inactive	inactive	inactive	–
CCCCCCOC(C)=O	inactive	inactive	inactive	inactive	inactive	inactive	inactive	–
CCCCCCCCCO	inactive	inactive	inactive	inactive	inactive	inactive	inactive	inactive
O=C1Cc2ccccc2O1	inactive	inactive	inactive	inactive	inactive	inactive	inactive	–
CCCCCCCCS	inactive	inactive	inactive	inactive	inactive	inactive	inactive	–
CCCCCCCCO	inactive	inactive	inactive	inactive	inactive	inactive	inactive	inactive
CC(C)=CCCC(C)CCO (stereo not drawn)	inactive	inactive	inactive	inactive	inactive	inactive	inactive	–
CCCCCCO	inactive	inactive	inactive	inactive	inactive	inactive	active	inactive
CCCCC(C)=O	inactive	inactive	inactive	inactive	inactive	inactive	active	–
CC(=O)Oc1ccccc1	inactive	inactive	inactive	inactive	inactive	active	inactive	–
CCCCC=O	inactive	–	inactive	inactive	–	–	inactive	inactive
CCCCC(=O)CC	inactive	inactive	inactive	inactive	inactive	inactive	inactive	–
CCCCCC1=C(C)CCC1=O	inactive	inactive	inactive	inactive	inactive	inactive	inactive	–
O=C1CCOc2ccccc21	inactive	inactive	inactive	inactive	inactive	inactive	inactive	–
CC=Cc1ccc(OC)cc1	inactive	–	inactive	inactive	–	–	inactive	–
CCCC(C)C(=O)OCC (stereo not drawn)	inactive	–	inactive	inactive	–	–	inactive	–
CCCC=O	inactive	–	inactive	inactive	–	–	inactive	–

Reference: the M2OR odorant receptor database
